ChEMBL document CHEMBL3603803, “Design and synthesis of dithiocarbamate linked β-carboline derivatives: DNA topoisomerase II inhibition with DNA binding and apoptosis inducing ability” (Bioorg Med Chem, 2015)
Calls of active or inactive are those of the source. The calls are words filed in the database; no cut-off is given here.

Columns and labels:
[1] = system: DU-145; experiment: Induction of apoptosis in human DU145 cells assessed as necrotic cells at 0.5 uM after 48 hrs by annexin V-FITC/propidium iodide staining-based flow cytometric analysis (reference value: 0.1%); assay type: functional
[2] = system: DU-145; experiment: Induction of apoptosis in human DU145 cells assessed as late apoptotic cells at 1 uM after 48 hrs by annexin V-FITC/propidium iodide staining-based flow cytometric analysis (reference value: 1.52%); assay type: functional
[3] = system: DU-145; experiment: Cell cycle arrest in human DU145 cells assessed as accumulation at S phase at 1 uM after 48 hrs by propidium iodide staining-based flow cytometric analysis (reference value: 4.02%); assay type: functional
[4] = system: DU-145; experiment: Cell cycle arrest in human DU145 cells assessed as accumulation at G2/M phase at 0.5 uM after 48 hrs by propidium iodide staining-based flow cytometric analysis (reference value: 1.97%); assay type: functional
[5] = system: DU-145; experiment: Cell cycle arrest in human DU145 cells assessed as accumulation at G0/G1 phase at 0.5 uM after 48 hrs by propidium iodide staining-based flow cytometric analysis (reference value: 85.94%); assay type: functional
[6] = target: T1, DNA topoisomerase II (Homo sapiens) (UniProt P11388+Q02880); experiment: Inhibition of DNA-topoisomerase 2 catalytic activity (unknown origin) using catenated kDNA as substrate assessed as formation of nicked circular and relaxed DNA at 1 to 100 uM after 30 mins by agarose gel electrophoresis; assay type: protein assay
How it was run: (§1)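 Catenated DNA incubated with topo II and compound at 1, 10 and 100 µM; gel products scored for linear DNA (poison type) versus nicked circular/relaxed DNA retained in wells (catalytic inhibitor type); etoposide at 1, 10, 100 µM as control.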

[7] = system: Calf thymus DNA; experiment: Induction of DNA intercalation of calf thymus DNA at 1 uM by UV-vis spectrophotometric analysis; assay type: nucleic-acid assay; settings: Bos taurus
[8] = system: MCF7; experiment: Cytotoxicity against human MCF7 cells after 48 hrs by MTT assay; assay type: functional, cell-based; settings: MCF7, 48 h
How it was run: (§2)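 Human cancer cell lines (A549 lung, MCF-7 breast, DU-145 prostate, HeLa cervical) exposed to compounds for 48 h; 50% inhibitory concentration derived, average of three individual experiments; doxorubicin reference agent.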

[9] = system: DU-145; experiment: Induction of apoptosis in human DU145 cells assessed as early apoptotic cells at 1 uM after 48 hrs by annexin V-FITC/propidium iodide staining-based flow cytometric analysis (reference value: 0.43%); assay type: functional
[10] = system: A549; experiment: Cytotoxicity against human A549 cells after 48 hrs by MTT assay; assay type: functional, cell-based; settings: A549, 48 h; how it was run: as §2
[11] = system: HeLa; experiment: Cytotoxicity against human HeLa cells after 48 hrs by MTT assay; assay type: functional, cell-based; how it was run: as §2
[12] = system: Calf thymus DNA; experiment: Stabilization of calf thymus DNA at 1:1 DNA to compound molar ratio by CD spectroscopic analysis; assay type: nucleic-acid assay; settings: Bos taurus
How it was run: (§3)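 CD spectra of CT-DNA with compound added at 10 µM to equal CT-DNA concentration (1:1), then raised to 1:2 DNA:ligand; positive band at 275 nm monitored.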

[13] = system: DU-145; experiment: Cell cycle arrest in human DU145 cells assessed as accumulation at G0/G1 phase at 1 uM after 48 hrs by propidium iodide staining-based flow cytometric analysis (reference value: 85.94%); assay type: functional
[14] = system: DU-145; experiment: Cell cycle arrest in human DU145 cells assessed as accumulation at subG1 phase at 0.5 uM after 48 hrs by propidium iodide staining-based flow cytometric analysis (reference value: 6.52%); assay type: functional
[15] = system: DU-145; experiment: Cell cycle arrest in human DU145 cells assessed as accumulation at G2/M phase at 1 uM after 48 hrs by propidium iodide staining-based flow cytometric analysis (reference value: 1.97%); assay type: functional
[16] = system: DU-145; experiment: Induction of apoptosis in human DU145 cells assessed as wrinkled cells at 0.5 uM after 48 hrs by Hoechst 33258 staining-based confocal microscopic analysis; assay type: functional, cell-based
How it was run: (§4)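 Hoechst H33258 staining of treated DU-145 cells at 0.5 µM; apoptotic cells (apoptotic bodies, condensation, nuclear fragmentation) counted by manual field quantification under the microscope, compared with control.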

[17] = system: DU-145; experiment: Induction of apoptosis in human DU145 cells assessed as DNA fragmented cells at 0.5 uM after 48 hrs by Hoechst 33258 staining-based confocal microscopic analysis; assay type: functional, cell-based; how it was run: as §4
[18] = system: DU-145; experiment: Induction of apoptosis in human DU145 cells assessed as viable cells at 0.5 uM after 48 hrs by annexin V-FITC/propidium iodide staining-based flow cytometric analysis (reference value: 97.95%); assay type: functional; settings: DU-145, 48 h, read-out: Activity
[19] = system: DU-145; experiment: Cell cycle arrest in human DU145 cells assessed as accumulation at subG1 phase at 1 uM after 48 hrs by propidium iodide staining-based flow cytometric analysis (reference value: 6.52%); assay type: functional
[20] = system: DU-145; experiment: Induction of apoptosis in human DU145 cells assessed as late apoptotic cells at 0.5 uM after 48 hrs by annexin V-FITC/propidium iodide staining-based flow cytometric analysis (reference value: 1.52%); assay type: functional
[21] = system: DU-145; experiment: Induction of apoptosis in human DU145 cells assessed as early apoptotic cells at 0.5 uM after 48 hrs by annexin V-FITC/propidium iodide staining-based flow cytometric analysis (reference value: 0.43%); assay type: functional
[22] = system: DU-145; experiment: Cell cycle arrest in human DU145 cells assessed as accumulation at S phase at 0.5 uM after 48 hrs by propidium iodide staining-based flow cytometric analysis (reference value: 4.02%); assay type: functional
[23] = system: Calf thymus DNA; experiment: Binding affinity to calf thymus DNA surface at 1 uM by UV-vis spectrophotometric analysis; assay type: nucleic-acid assay; settings: Bos taurus
[24] = system: DU-145; experiment: Induction of apoptosis in human DU145 cells assessed as necrotic cells at 1 uM after 48 hrs by annexin V-FITC/propidium iodide staining-based flow cytometric analysis (reference value: 0.1%); assay type: functional
[25] = system: Calf thymus DNA; experiment: Induction of DNA intercalation of calf thymus DNA at 10 uM by spectrofluorimetric analysis; assay type: nucleic-acid assay; settings: Bos taurus
How it was run: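 Fluorescence titration: CT-DNA added to compound solution and quenching of compound emission peak monitored (617 or 567 nm, depending on compound).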

[26] = system: Calf thymus DNA; experiment: Stabilization of calf thymus DNA at 1:2 DNA to compound molar ratio by CD spectroscopic analysis; assay type: nucleic-acid assay; settings: Bos taurus; how it was run: as §3
[27] = system: DU-145; experiment: Induction of apoptosis in human DU145 cells assessed as viable cells at 1 uM after 48 hrs by annexin V-FITC/propidium iodide staining-based flow cytometric analysis (reference value: 97.95%); assay type: functional; settings: DU-145, 48 h, read-out: Activity
[28] = system: DU-145; experiment: Cytotoxicity against human DU145 cells after 48 hrs by MTT assay; assay type: functional, cell-based; settings: DU-145, 48 h; how it was run: as §2
[29] = target: T1, DNA topoisomerase II (Homo sapiens); experiment: Interfacial poisoning activity at DNA-topoisomerase 2 (unknown origin) using catenated kDNA as substrate assessed as linear DNA formation at 1 to 100 uM after 30 mins by agarose gel electrophoresis; assay type: protein assay; how it was run: as §1

| SMILES | Activity [1] | Activity [2] | Activity [3] | Activity [4] | Activity [5] | Activity [7] | IC50 [8] | Activity [9] | IC50 [10] | IC50 [11] | Activity [12] | Activity [13] | Activity [14] | Activity [15] | Activity [16] | Activity [17] | viability at 0.5 µM [18] | Activity [19] | Activity [20] | Activity [21] | other results |
| --- | --- | --- | --- | --- | --- | --- | --- | --- | --- | --- | --- | --- | --- | --- | --- | --- | --- | --- | --- | --- | --- |
| CSC(=S)NCc1cc2c([nH]c3ccccc32)c(-c2ccc(F)cc2)n1 | 0.14% | 14.68% | 3.34% | 1.98% | 84.83% | Active | 2450 nM | 4.4% | 4360 nM | 3460 nM | Active | 75.52% | 7.34% | 2.33% | Active | Active | 94.6% | 15.61% | 4.17% | 1.07% | inhibition [6]: Active; Activity [22]: 3.36%; Activity [23]: Active; Activity [24]: 0.96%; Activity [25]: Active; Activity [26]: Active; viability at 1 µM [27]: 80%; IC50 [28]: 1340 nM |
| CSC(=S)NCc1cc2c3ccccc3n(C)c2c(-c2ccc(C(F)(F)F)cc2)n1 | 0.93% | 21.19% | 5.31% | 3.73% | 78.9% | Active | 1090 nM | 2.18% | 3540 nM | 1470 nM | Active | 70.81% | 10.12% | 5.36% | Active | Active | 81.5% | 18.6% | 13.7% | 3.82% | Activity [29]: Active; Activity [22]: 5.18%; Activity [23]: Active; Activity [24]: 1.65%; Activity [25]: Active; Activity [26]: Active; viability at 1 µM [27]: 75%; IC50 [28]: 790 nM |
